Test results: ChEMBL document CHEMBL1932946, “Design, synthesis and anticonvulsant evaluation of novel N-(4-substituted phenyl)-2-[4-(substituted) benzylidene]-hydrazinecarbothio amides” (Eur J Med Chem, 2012)
Each block holds one compound with its values, some of them ahead of it. Activity calls are given as the source filed them. The rule behind the calls is not given here.

Experiments:
[1] = Neurotoxicity in ip dosed albino CF-1 mouse assessed as minimum motor impairment after 0.5 hrs by rotarod test; assay type: toxicity, organism-based; conditions: in vivo
Mus musculus [2] = test: Anticonvulsant activity in albino CF-1 mouse assessed as protection against 6 Hz psychomotor seizure at 100 mg/kg, ip after 0.5 hrs by minimal clonic seizure test; assay type: functional; conditions: route intraperitoneal
Outline: (§1)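 Male CF-1 albino mice (18–25 g) given compound i.p., suspended in 0.5% methyl cellulose, 100 mg/kg in screen. Four mice per time point challenged at 0.25, 0.5, 1.0, 2.0 and 4.0 h via corneal electrodes (32 mA, 3 s, 6 Hz). Protection = absence of psychomotor seizure (minimal clonic phase, automatistic behaviours). Scored as animals protected/tested.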

Mus musculus [3] = test: Anticonvulsant activity in ip dosed albino CF-1 mouse assessed as protection against 6 Hz psychomotor seizure after 0.5 hrs by minimal clonic seizure test; assay type: functional; conditions: albino CF-1, ip; outline: as §1
Mus musculus [4] = test: Anticonvulsant activity in albino CF-1 mouse assessed as protection against 6 Hz psychomotor seizure at 100 mg/kg, ip after 4 hrs by minimal clonic seizure test; assay type: functional, organism-based; set-up: dose 100 mg/kg; outline: as §1
Mus musculus [5] = test: Anticonvulsant activity in albino CF-1 mouse assessed as protection against 6 Hz psychomotor seizure at 100 mg/kg, ip after 2 hrs by minimal clonic seizure test; assay type: functional; outline: as §1
[6] = Neuroprotective activity in hippocampal slice assessed as protection against NMDA-induced cell death using propidium iodide staining; assay type: functional, tissue-based; conditions: Hippocampus
Outline: (§2)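 Qualitative primary screen on organotypic hippocampal slice cultures. Cell death induced by NMDA or kainic acid, with or without test compound. Propidium iodide present in all wells; PI fluorescence intensity taken as proportional to cell death.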

Mus musculus [7] = test: Neurotoxicity in albino CF-1 mouse assessed as minimum motor impairment at 300 mg/kg, ip after 4 hrs by rotarod test; assay type: toxicity, organism-based; set-up: dose 300 mg/kg, route intraperitoneal; conditions: in vivo
Outline: (§3)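 Minimal motor impairment assessed in male CF-1 albino mice (18–25 g) at 0.5 and 4 h after i.p. doses of 30, 100 and 300 mg/kg, given in 0.5% methyl cellulose. Minimum dose toxic in half or more of mice recorded.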

Mus musculus [8] = test: Neurotoxicity in albino CF-1 mouse assessed as minimum motor impairment at 300 mg/kg, ip after 0.5 hrs by rotarod test; assay type: toxicity, organism-based; set-up: dose 300 mg/kg, route intraperitoneal; conditions: in vivo; outline: as §3
[9] = Neuroprotective activity in hippocampal slice assessed as protection against kainic acid-induced cell death using propidium iodide staining; assay type: functional, tissue-based; conditions: Hippocampus; outline: as §2
Mus musculus [10] = organism: Mus musculus; test: Protective index, ratio of TD50 for albino CF-1 mouse to ED50 for albino CF-1 mouse by 6 Hz psychomotor seizure test; assay type: functional
Mus musculus [11] = test: Anticonvulsant activity in albino CF-1 mouse assessed as protection against 6 Hz psychomotor seizure at 100 mg/kg, ip after 0.25 hrs by minimal clonic seizure test; assay type: functional; outline: as §1
Mus musculus [12] = test: Anticonvulsant activity in albino CF-1 mouse assessed as protection against 6 Hz psychomotor seizure at 100 mg/kg, ip after 1 hr by minimal clonic seizure test; assay type: functional; outline: as §1
[13] = Octanol-phosphate buffer partition coefficient, log P of the compound at 5 mg after 24 hrs by UV spectroscopic analysis; assay type: physicochemical
Outline: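 5 mg compound added to 10 mL octanol plus 10 mL phosphate buffer in a stoppered tube. Mixture shaken mechanically 24 h at room temperature, then left 6 h in a separating funnel to equilibrate.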

Rattus norvegicus [14] = test: Acute toxicity in albino Sprague-Dawley rat pilocarpine-induced status prevention model at 100 mg/kg, ip measured 4 hrs post pilocarpine challenge; assay type: organism-based; set-up: dose 100 mg/kg, route intraperitoneal; conditions: in vivo
Outline: (§4)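 Acute motor-impairment screen in the PISP programme, using male Sprague Dawley rats. Compound was suspended in 0.5% methyl cellulose and given i.p. at 100, 300 or 600 mg/kg. Two rats were used per dose. Behaviour was closely observed and recorded over a 4 h period at 0.25, 0.5, 1.0, 2.0 and 4.0 h. The result is scored as number toxic over number tested.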

Rattus norvegicus [15] = test: Acute toxicity in albino Sprague-Dawley rat pilocarpine-induced status prevention model at 600 mg/kg, ip measured 4 hrs post pilocarpine challenge; assay type: organism-based; set-up: dose 600 mg/kg, route intraperitoneal; conditions: in vivo; outline: as §4
Rattus norvegicus [16] = test: Acute toxicity in albino Sprague-Dawley rat pilocarpine-induced status prevention model at 600 mg/kg, ip measured 0.25 hrs post pilocarpine challenge; assay type: organism-based; set-up: dose 600 mg/kg, route intraperitoneal; conditions: in vivo; outline: as §4
Rattus norvegicus [17] = test: Acute toxicity in albino Sprague-Dawley rat pilocarpine-induced status prevention model at 100 mg/kg, ip measured 0.25 hrs post pilocarpine challenge; assay type: organism-based; set-up: dose 100 mg/kg, route intraperitoneal; conditions: in vivo; outline: as §4
Rattus norvegicus [18] = test: Acute toxicity in albino Sprague-Dawley rat pilocarpine-induced status prevention model at 100 mg/kg, ip measured 0.5 hrs post pilocarpine challenge; assay type: organism-based; set-up: dose 100 mg/kg, route intraperitoneal; conditions: in vivo; outline: as §4
Rattus norvegicus [19] = test: Acute toxicity in albino Sprague-Dawley rat pilocarpine-induced status prevention model at 300 mg/kg, ip measured 2 hrs post pilocarpine challenge; assay type: organism-based; set-up: dose 300 mg/kg, route intraperitoneal; conditions: in vivo; outline: as §4
Rattus norvegicus [20] = test: Acute toxicity in albino Sprague-Dawley rat pilocarpine-induced status prevention model at 600 mg/kg, ip measured 2 hrs post pilocarpine challenge; assay type: organism-based; set-up: dose 600 mg/kg, route intraperitoneal; conditions: in vivo; outline: as §4
Rattus norvegicus [21] = test: Acute toxicity in albino Sprague-Dawley rat pilocarpine-induced status prevention model at 100 mg/kg, ip measured 2 hrs post pilocarpine challenge; assay type: organism-based; set-up: dose 100 mg/kg, route intraperitoneal; conditions: in vivo; outline: as §4
Rattus norvegicus [22] = test: Acute toxicity in albino Sprague-Dawley rat pilocarpine-induced status prevention model at 600 mg/kg, ip measured 0.5 hrs post pilocarpine challenge; assay type: organism-based; set-up: dose 600 mg/kg, route intraperitoneal; conditions: in vivo; outline: as §4
Rattus norvegicus [23] = test: Acute toxicity in albino Sprague-Dawley rat pilocarpine-induced status prevention model at 600 mg/kg, ip measured 1 hr post pilocarpine challenge; assay type: organism-based; set-up: dose 600 mg/kg, route intraperitoneal; conditions: in vivo; outline: as §4
Rattus norvegicus [24] = test: Acute toxicity in albino Sprague-Dawley rat pilocarpine-induced status prevention model at 300 mg/kg, ip measured 1 hr post pilocarpine challenge; assay type: organism-based; set-up: dose 300 mg/kg, route intraperitoneal; conditions: in vivo; outline: as §4
Rattus norvegicus [25] = test: Acute toxicity in albino Sprague-Dawley rat pilocarpine-induced status prevention model at 100 mg/kg, ip measured 1 hr post pilocarpine challenge; assay type: organism-based; set-up: dose 100 mg/kg, route intraperitoneal; conditions: in vivo; outline: as §4
Rattus norvegicus [26] = test: Acute toxicity in albino Sprague-Dawley rat pilocarpine-induced status prevention model at 300 mg/kg, ip measured 0.5 hrs post pilocarpine challenge; assay type: organism-based; set-up: dose 300 mg/kg, route intraperitoneal; conditions: in vivo; outline: as §4
Rattus norvegicus [27] = test: Acute toxicity in albino Sprague-Dawley rat pilocarpine-induced status prevention model at 300 mg/kg, ip measured 4 hrs post pilocarpine challenge; assay type: organism-based; set-up: dose 300 mg/kg, route intraperitoneal; conditions: in vivo; outline: as §4
Rattus norvegicus [28] = test: Acute toxicity in albino Sprague-Dawley rat pilocarpine-induced status prevention model at 300 mg/kg, ip measured 0.25 hrs post pilocarpine challenge; assay type: organism-based; set-up: dose 300 mg/kg, route intraperitoneal; conditions: in vivo; outline: as §4

- logP at 24 h [13]: 5.78
SMILES: Fc1ccc(NC(=S)N/N=C/c2ccc(Oc3ccc(Cl)cc3)cc2)cc1
- TD50 at 0.5 h [1]: > 500 mg/kg
- Activity (Mus musculus [2]): 100%
- ED50 (Mus musculus [3]): > 200 mg/kg
- Activity (Mus musculus [4]): Active
- Activity (Mus musculus [5]): Active
- Activity [6]: inactive
- Activity (Mus musculus [7]): Non-toxic
- Activity (Mus musculus [8]): Non-toxic
- Activity [9]: inactive
- Ratio TD50/ED50 (Mus musculus [10]): >2.5
- Activity (Mus musculus [11]; route intraperitoneal): 75%
- Activity (Mus musculus [12]): Active

SMILES: Cc1cc(Oc2ccc(/C=N/NC(=S)Nc3ccc(Br)cc3)cc2)ccc1Cl
- Activity (Mus musculus [2]): 75%
- Activity (Rattus norvegicus [14]): Non-toxic
- Activity (Rattus norvegicus [15]): Non-toxic
- Activity (Mus musculus [4]): inactive
- Activity (Mus musculus [5]; route intraperitoneal): 50%
- Activity (Mus musculus [7]): Non-toxic
- Activity (Mus musculus [8]): Non-toxic
- Activity (Rattus norvegicus [16]): Non-toxic
- Activity (Rattus norvegicus [17]): Non-toxic
- Activity (Rattus norvegicus [18]): Non-toxic
- Activity (Rattus norvegicus [19]): Non-toxic
- Activity (Rattus norvegicus [20]): Non-toxic
- Activity (Mus musculus [11]): Active
- Activity (Rattus norvegicus [21]): Non-toxic
- Activity (Rattus norvegicus [22]): Non-toxic
- Activity (Rattus norvegicus [23]): Non-toxic
- Activity (Mus musculus [12]; route intraperitoneal): 50%
- logP at 24 h [13]: 7.89
- Activity (Rattus norvegicus [24]): Non-toxic
- Activity (Rattus norvegicus [25]): Non-toxic
- Activity (Rattus norvegicus [26]): Non-toxic
- Activity (Rattus norvegicus [27]): Non-toxic
- Activity (Rattus norvegicus [28]): Non-toxic
